High-throughput results: PubChem BioAssay, several laboratories
This is a sample that favours compounds with a hit; in the whole collection about 2.1% have one here.
MC4R antagonist = antagonists of human melanocortin 4 receptor (MC4R). hit rate 0.48% among 360,000. AID 540295. P32245. MC4R-expressing cells, MTII-stimulated cAMP, LANCE TR-FRET. inhibition, % at 6.5 µM;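 active means inhibition above its plate's cutoff, the mean of tested wells on that plate plus 3 SD, cut at about 29% in these data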;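 further: 0% = Melanotan II alone and 100% = Melanotan II plus saturating MCL0020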
Target sequence (P32245 whole entry, looked up): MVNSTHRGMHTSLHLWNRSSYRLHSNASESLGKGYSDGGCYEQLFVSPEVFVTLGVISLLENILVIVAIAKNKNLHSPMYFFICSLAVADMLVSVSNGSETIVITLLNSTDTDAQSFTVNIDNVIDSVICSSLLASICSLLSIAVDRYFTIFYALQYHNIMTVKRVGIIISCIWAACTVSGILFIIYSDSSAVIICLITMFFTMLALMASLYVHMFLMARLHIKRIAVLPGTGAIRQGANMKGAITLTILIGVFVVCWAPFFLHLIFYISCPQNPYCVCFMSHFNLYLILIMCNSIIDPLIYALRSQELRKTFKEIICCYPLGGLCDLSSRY
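Material – human MC4R-expressing U2OS cells · Repeats – no replicates · Detection – TR-FRET with Eu-cAMP and labeled anti-cAMP, 671 nm · Times – compound 30 min, challenge 1 h, detection 1 h · Compound – single nominal compound dose of 6.5 µM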
SMARCA2 act = SMARCA2 function activation, primary screen; activation, % at 9.1 µM; MG213 cells, MMTV-luciferase reporter, dexamethasone, overnight; hit rate 1% among 370,000; in the data active means activation above about 7.8%;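 further: 0% = vehicle wells and 100% = reference activator wells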
MC4R barr agon = activates human MC4R beta-arrestin recruitment; P32245; U2OS MC4R beta-arrestin complementation, luminescence; percent of melanotan II response, DMSO zero; activation, % at 8.9 µM; hit rate 0.98% among 360,000; AID 540308;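 active means activation above a per-plate cutoff, the mean activation of sample wells on that plate plus 3 SD, cut at about 8% in these data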
F508del corr = CFTR F508del correction in bronchial cells; CFBE cells, YFP halide quenching; stimulated with forskolin plus potentiator P3; % fluorescence drop versus neutral controls; activity (quench increase), % at 7.58 µM; hit rate 0.36% among 350,000; AID 720511;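 active means mean added fluorescence quench of at least 8% versus neutral control, with both replicates also reaching 8%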;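 further: cells transiently co-express mutant CFTR-F508del with the halide-sensitive YFP; corrector assay measuring rescue of mutant channel to the surface after 24 h compound exposure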
Active calls of the source: *; · = no result given; ! = a repeat was not active.

SMILES	MC4R antagonist	SMARCA2 act	MC4R barr agon	F508del corr
C=CC1CN2CCC1C[C@@H]2CO (stereo partly drawn)	·	·	·	-1
CCCC#Cc1ccc([C@@H]2[C@@H](CO)N3CCCCN(C(=O)Cc4ccccn4)C[C@@H]23)cc1	·	·	·	-4
COC(=O)[C@@H]1[C@@H](CO)[C@@H]2Cn3c(ccc(C4=CCCCC4)c3=O)[C@H]1N2Cc1cccnc1	·	·	·	0
COC(=O)[C@@H]1[C@@H](CO)[C@@H]2Cn3c(ccc(C4=CCCC4)c3=O)[C@H]1N2CC1CCCC1	·	·	·	1
COc1ccc(-c2ccc(OC)c(OC)c2OC)cc1	-16	0	0	12*
O=C(Cc1cccnc1)N1CCCCN2[C@H](CO)[C@H](c3ccc(C#CC4CC4)cc3)[C@@H]2C1	·	·	·	0
CC1OC(OC2C(O)CC(OC3C(O)CC(OC4CCC5(C)C(CCC6C5CCC5(C)C(C7=CC(=O)OC7)C(O)CC65O)C4)OC3C)OC2C)CC(O)C1O (stereo not drawn)	1	1	27*	-5
C[C@@H](N)Cc1cnc[nH]1	15	-1	-1	11*
COc1cccc(C(=O)C2CCCN(Cc3ccc4nonc4c3)C2)c1 (stereo not drawn)	-6	-6	1	0
CCC(C)C(=O)N[C@@H](c1ccccc1)[C@@H](O)C(=O)O[C@H]1C[C@@]2(O)[C@@H](OC(=O)c3ccccc3)C3[C@](C)(C(=O)[C@H](OC(C)=O)C(=C1C)C2(C)C)[C@@H](O)C[C@H]1OC[C@@]31OC(C)=O (stereo partly drawn)	3	-2	1	11*
COC(=O)[C@@H]1[C@@H](CO)[C@@H]2Cn3c(ccc(/C=C/c4ccccc4)c3=O)[C@H]1N2C(=O)C1CCC1	·	·	·	0
Cc1ccc(-c2nc3ccccc3c(=O)n2-c2nccs2)cc1	-3	5	9.2*	·
CCCNC(=O)[C@@H]1[C@@H](CO)[C@@H]2Cn3c(cccc3=O)[C@@H]2N1CC	·	·	·	-1
CC(C)C[C@@H]1COc2cccc(N3CCN(C)CC3)c2S(=O)(=O)N1	·	-4	·	12*
c1ccc2nc(N3CCNCC3)ccc2c1	6	1	1	9.8*!
C[C@]12CCC3C(CCC4=CC(O)CC[C@@]43/C=N/O)C1(O)CCC2C1=CC(=O)OC1 (stereo partly drawn)	0	-7	39*	-3
CC(=O)O[C@@H]1CC[C@]2(C)C3CC[C@@]4(C)C(C[C@@H](O)[C@@H]4O)C3[C@@H](OC(C)=O)C[C@H]2C1 (stereo partly drawn)	11	-3	2	-3
Cc1ccc(N2C(=O)NC(=O)/C(=C/c3cnn(-c4ccc(C)cc4)c3)C2=O)cc1	5	3	2	·
CC(=O)OC1CC2(O)C3CCC4CC(O)CCC4(C)C3CCC2(C)C1C1=CC(=O)OC1 (stereo not drawn)	10	-9	17*	-2
COC(=O)[C@@H]1[C@@H](CO)[C@@H]2Cn3c(ccc(-c4ccccc4F)c3=O)[C@H]1N2Cc1ccccc1	·	·	·	0
Cc1cccc(-n2c(O)c(/C=C3/C(c4ccccc4)=Nc4ccccc43)c(=O)[nH]c2=O)c1	-5	2	2	12*
NS(=O)(=O)c1ccc(-c2ccc(C=C3C(=O)NC(=O)NC3=O)o2)cc1	-1	1	2	1
CC(=O)OC1CC(OC2C(O)CC(OC3C(O)CC(OC4CCC5(C)C(CCC6C5CCC5(C)C(C7=CC(=O)OC7)C(O)CC65O)C4)OC3C)OC2C)OC(C)C1OC1OC(CO)C(O)C(O)C1O (stereo not drawn)	11	-9	15*	-3
CC/C=C/CC(=O)N[C@@H](c1ccccc1)[C@@H](O)C(=O)O[C@H]1C[C@@]2(O)[C@@H](OC(=O)c3ccccc3)C3[C@](C)(C(=O)[C@H](OC(C)=O)C(=C1C)C2(C)C)[C@@H](O)C[C@H]1OC[C@@]31OC(C)=O (stereo partly drawn)	5	-4	-1	17*
C/C=C/c1ccc(C2[C@@H]3CN(Cc4cocn4)C[C@H]2N3)cc1 (stereo partly drawn)	·	·	·	0
COc1ccc(CN2C(=O)NC(=O)/C(=C/c3ccc(OC)c(OC)c3OC)C2=O)cc1	4	-2	0	1
Cc1cc2c(C(C)C)c(O)c(O)c(C=O)c2c(O)c1-c1c(C)cc2c(C(C)C)c(O)c(O)c(C=O)c2c1O	14	-10	9.5*	2
C[C@@H]1CN([C@@H](C)CO)C(=O)c2c(c3ccccc3n2C)-c2ccccc2CO[C@@H]1CN(C)C(=O)Oc1ccccc1	·	·	·	3
Nc1ccc2ccc3cccc[n+]3c2c1	-6	-1	0	15*
